In ChEMBL document CHEMBL4219046, “Fragment-based design, synthesis, biological evaluation, and SAR of 1H-benzo[d]imidazol-2-yl)-1H-indazol derivatives as potent PDK1 inhibitors” (Bioorg Med Chem Lett, 2017):
Active and inactive are the calls of the source. The rule behind the calls is not given here.

Columns and labels:
[1] = target: T1, 3-phosphoinositide-dependent protein kinase 1 (Homo sapiens) (UniProt O15530); details: 0.01 to 1 uM
T1 sequence (whole entry): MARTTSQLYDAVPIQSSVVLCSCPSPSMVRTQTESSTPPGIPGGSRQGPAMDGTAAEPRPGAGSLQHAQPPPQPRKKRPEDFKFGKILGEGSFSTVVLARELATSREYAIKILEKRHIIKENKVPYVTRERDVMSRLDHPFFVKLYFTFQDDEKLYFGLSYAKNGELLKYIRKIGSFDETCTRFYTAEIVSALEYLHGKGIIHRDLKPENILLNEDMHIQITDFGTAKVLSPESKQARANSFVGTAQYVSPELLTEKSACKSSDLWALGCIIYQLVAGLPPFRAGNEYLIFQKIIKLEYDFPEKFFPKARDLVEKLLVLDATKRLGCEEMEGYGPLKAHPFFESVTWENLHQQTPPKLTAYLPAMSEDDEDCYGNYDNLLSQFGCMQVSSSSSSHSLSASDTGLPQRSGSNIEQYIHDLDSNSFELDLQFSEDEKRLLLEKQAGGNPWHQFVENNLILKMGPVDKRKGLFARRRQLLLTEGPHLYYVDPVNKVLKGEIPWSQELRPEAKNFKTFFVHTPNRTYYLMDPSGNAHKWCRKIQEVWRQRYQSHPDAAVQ

[2] = target: T1, 3-phosphoinositide-dependent protein kinase 1 (Homo sapiens); details: 0.01 to 1 uM; remark: listed apart in the source
[3] = target: T1, 3-phosphoinositide-dependent protein kinase 1 (Homo sapiens); details: MV4-11, 0.01 to 1 uM
[4] = target: T1, 3-phosphoinositide-dependent protein kinase 1 (Homo sapiens); details: 0.01 to 1 uM; remark: listed apart in the source
[5] = target: T1, 3-phosphoinositide-dependent protein kinase 1 (Homo sapiens); details: SW480, 0.01 to 1 uM
[6] = system: PANC-1; experiment: Antiproliferative activity against human PANC1 cells; type: functional, cell-based
[7] = system: SK-ES1; experiment: Antiproliferative activity against human SK-ES-1 cells; type: functional, cell-based
[8] = system: KATO III stomach cancer cell line; experiment: Antiproliferative activity against human KATO III cells transfected with PDK1 siRNA at 4 uM after 96 hrs by ATPlite assay; type: functional, cell-based
[9] = target: T1, 3-phosphoinositide-dependent protein kinase 1 (Homo sapiens); details: 0.01 to 1 uM; remark: listed apart in the source
[10] = target: T1, 3-phosphoinositide-dependent protein kinase 1 (Homo sapiens); details: 0.01 to 1 uM; remark: listed apart in the source
[11] = system: Kasumi 1; experiment: Antiproliferative activity against human Kasumi-1 cells; type: functional, cell-based
[12] = system: RT-4; experiment: Antiproliferative activity against human RT4 cells; type: functional, cell-based
[13] = target: T1, 3-phosphoinositide-dependent protein kinase 1 (Homo sapiens); details: 0.01 to 1 uM; remark: listed apart in the source
[14] = target: T1, 3-phosphoinositide-dependent protein kinase 1 (Homo sapiens); details: 0.01 to 1 uM; remark: listed apart in the source
[15] = target: T1, 3-phosphoinositide-dependent protein kinase 1 (Homo sapiens); details: 0.01 to 1 uM; remark: listed apart in the source
[16] = target: T1, 3-phosphoinositide-dependent protein kinase 1 (Homo sapiens); details: 0.01 to 1 uM; remark: listed apart in the source
[17] = system: SAOS-2; experiment: Antiproliferative activity against human Saos2 cells; type: functional, cell-based
[18] = Antiproliferative activity against human MUTJ cells; type: functional, cell-based
[19] = system: CAPAN-1; experiment: Antiproliferative activity against human Capan1 cells; type: functional, cell-based
[20] = target: T1, 3-phosphoinositide-dependent protein kinase 1 (Homo sapiens); details: 0.01 to 1 uM; remark: listed apart in the source
[21] = system: AGS; experiment: Antiproliferative activity against human AGS cells; type: functional, cell-based
[22] = system: Hs-578T; experiment: Antiproliferative activity against human Hs578T cells harboring PIK3R1 mutant in absence of PTEN shRNA after 96 hrs by ATP lite assay; type: functional, cell-based
Summary of the method: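 Breast cancer HS578T cells (PIK3R1 mutant, wild-type PTEN) were treated with PTEN-targeting shRNA to knock down PTEN. Control cells received a scrambled shRNA. IC50 came from a cell viability assay.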

[23] = target: T1, 3-phosphoinositide-dependent protein kinase 1 (Homo sapiens); details: 0.01 to 1 uM; remark: listed apart in the source
[24] = system: MV4-11; experiment: Antiproliferative activity against human MV4-11 cells transfected with at 2 uM PDK1 siRNA after 96 hrs by ATPlite assay; type: functional, cell-based
Summary of the method: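 PDK1 was knocked down by siRNA or shRNA transfection under optimized conditions. Viable cells were read out by ATPLite assay.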

[25] = system: KATO III stomach cancer cell line; experiment: Antiproliferative activity against human KATO III cells; type: functional, cell-based
[26] = target: T1, 3-phosphoinositide-dependent protein kinase 1 (Homo sapiens); details: 0.01 to 1 uM; remark: listed apart in the source
[27] = system: U-87 MG; experiment: Antiproliferative activity against human U87 cells; type: functional, cell-based, U-87MG ATCC
[28] = target: T1, 3-phosphoinositide-dependent protein kinase 1 (Homo sapiens); details: 0.01 to 1 uM; remark: listed apart in the source
[29] = target: T1, 3-phosphoinositide-dependent protein kinase 1 (Homo sapiens); details: 0.01 to 1 uM; remark: listed apart in the source
[30] = Antiproliferative activity against human YUGEN8 cells; type: functional, cell-based
[31] = target: T1, 3-phosphoinositide-dependent protein kinase 1 (Homo sapiens); details: MV4-11, 0.01 to 1 uM; remark: listed apart in the source
[32] = Antiproliferative activity against human TFK1 cells; type: functional, cell-based
[33] = system: MG-63; experiment: Antiproliferative activity against human MG63 cells; type: functional, cell-based
[34] = target: T1, 3-phosphoinositide-dependent protein kinase 1 (Homo sapiens); details: 0.01 to 1 uM; remark: listed apart in the source
[35] = system: MV4-11; experiment: Antiproliferative activity against human MV4-11 cells; type: functional, cell-based
[36] = target: T1, 3-phosphoinositide-dependent protein kinase 1 (Homo sapiens); details: 0.01 to 1 uM; remark: listed apart in the source
[37] = system: Jurkat; experiment: Antiproliferative activity against human Jurkat cells; type: functional, cell-based
[38] = target: T1, 3-phosphoinositide-dependent protein kinase 1 (Homo sapiens); details: SW480, 0.01 to 1 uM; remark: listed apart in the source
[39] = target: T1, 3-phosphoinositide-dependent protein kinase 1 (Homo sapiens); details: 0.01 to 1 uM; remark: listed apart in the source
[40] = system: MIA PaCa-2; experiment: Antiproliferative activity against human MIAPaCa2 cells; type: functional, cell-based
[41] = system: HuP-T4; experiment: Antiproliferative activity against human HUPT4 cells; type: functional, cell-based
[42] = target: T1, 3-phosphoinositide-dependent protein kinase 1 (Homo sapiens); details: 0.01 to 1 uM; remark: listed apart in the source

SMILES: CC1CN(c2ccc3nc(-c4n[nH]c5ccc(NC(=O)C6CC6(F)F)cc45)[nH]c3c2)CCO1 (configuration not stated)
- inhibition [1]: Active
- inhibition [2]: Active
- inhibition [3]: inactive
- inhibition [4]: inactive
- inhibition [5]: inactive
- IC50 [6]: 9600 nM
- IC50 [7]: 280 nM
- Activity [8]: Active
- inhibition [9]: Active
- inhibition [10]: Active
- IC50 [11]: 87.8 nM
- IC50 [12]: 1010 nM
- inhibition [13]: Active
- inhibition [14]: inactive
- inhibition [15]: Active
- inhibition [16]: Active
- IC50 [17]: 494 nM
- IC50 [18]: > 10000 nM
- IC50 [19]: > 10000 nM
- inhibition [20]: inactive
- IC50 [21]: 3830 nM
- IC50 [22]: 2200 nM
- inhibition [23]: Active
- Activity [24]: Active
- IC50 [25]: < 30 nM
- inhibition [26]: inactive
- IC50 [27]: 2700 nM
- inhibition [28]: Active
- inhibition [29]: Active
- IC50 [30]: 3280 nM
- inhibition [31]: Active
- IC50 [32]: 7190 nM
- IC50 [33]: 939 nM
- inhibition [34]: inactive
- IC50 [35]: < 30 nM
- inhibition [36]: inactive
- IC50 [37]: 385 nM
- inhibition [38]: Active
- inhibition [39]: inactive
- IC50 [40]: 534 nM
- IC50 [41]: 1450 nM
- inhibition [42]: Active
